Reference: ChEMBL document CHEMBL4513216, “Probing the Open Global Health Chemical Diversity Library for Multistage-Active Starting Points for Next-Generation Antimalarials” (ACS Infect Dis, 2020)

Experiment: Toxicity liver stage against HepG2, at 10uM
Format: cell-based
Parameters: test concentration 10 uM, cell line HepG2-A16-CD81EGFP
Settings: human, HepG2-A16-CD81EGFP cells; read-out: INHIBITION
Procedure, shortened: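 Uninfected HepG2-A16-CD81EGFP cells, 3 × 10^3 per well, 1536-well, plated on prespotted compound at 10 μM final, parasite-free screening media added to match infected plates; puromycin 10 μM positive, DMSO 0.5% negative; run in parallel with 48 h PbLuc assay at 37 °C, 5% CO2; viability by CellTiter-Glo luminescence, normalized to controls.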

| SMILES | cytotoxicity at 10 µM |
| --- | --- |
| O=S(=O)(Nc1cn[nH]c1)c1ccc(F)c(Br)c1 | -11.5% |
| CC(C)CC(NC(=O)Nc1ccc(F)c(Cl)c1)C(=O)O (stereo unspecified) | 8.19% |
| Cc1nc(CNC(=O)N(Cc2ccccc2)CC(C)(C)O)oc1C | -2.28% |
| CNC(=O)c1c(C)cccc1NCc1noc(C2CC2)n1 | 29.7% |
| Cc1cccc(-n2cc(CNc3ncnc4c3CCNCC4)cn2)c1 | 3.96% |
| CC(C)c1ncc2c(n1)CN(c1ncnc3[nH]ccc13)CC2 | -3.28% |
| CCc1n[nH]c(SCC(=O)N2CCc3[nH]nc(C4CCC4)c3C2)n1 | -12.1% |
| CCn1c(C)cc(C(=O)NCc2ccc(CS(C)(=O)=O)cc2)c1C | -16.9% |
| CC(=O)N(Cc1noc(C)n1)C1CCN(CC(=O)N(C)C2CC2)C1 (stereo unspecified) | -4.69% |
| O=C(CCCNc1ncccn1)N1CCCC(n2cncn2)C1 (stereo unspecified) | -4.56% |
| CCOCCCNC(=O)CN(c1ccc(F)c(F)c1)S(C)(=O)=O | 9.96% |
| COc1ccc(CNC(=O)C2=NN(c3ccc(C)cc3)C(=O)CN2)cc1 | 17.5% |
| c1cncc(CN(CCCn2ccnc2)CC2CCOC2)c1 (stereo unspecified) | 1.79% |
| CN1CCC(C(=O)N2CCN(Cc3cccc(Cl)c3)CC2)CC1=O (stereo unspecified) | 5.44% |
| Clc1ccccc1C1(c2ccnc(C3CC3)n2)CCNCC1 | 7.89% |
| NC(=O)c1cc(C2CCCN(CCOc3cccc(F)c3)C2)n[nH]1 (stereo unspecified) | -19.6% |
| COC(=O)CN1CCC(C(=O)c2cc(F)ccc2F)CC1 | -6.52% |
| Cc1cc(F)ccc1N1CCCC(NS(=O)(=O)CCCF)C1=O (stereo unspecified) | -3.14% |
| CC(C(N)=O)n1nc(-c2cccs2)cc(N)c1=O (stereo unspecified) | 6.44% |
| Cc1cccc(-n2nc(CC(C)C)nc2CCC(=O)N(C)C)c1 | -9.61% |
| COCCC1(CNC(=O)NCC2CN(C)CCN2C)CCC1 (stereo unspecified) | 6.35% |
| O=C(c1ccon1)N1CCCCC1c1nc2cc(F)ccc2[nH]1 (stereo unspecified) | 2.58% |
| Cc1ccc(Nc2nccc(C3CN(C(C)C)C3)n2)nc1 | -26.2% |

| SMILES | cytotoxicity at 10 µM |
| --- | --- |
| CCC(CC)CS(=O)(=O)NC(=O)C1CCC1 | -6.8% |
| CCCS(=O)(=O)NCc1cccnc1OCC | -7.87% |
| CCC(C)Oc1cc(C(=O)Nc2nnc(C(C)C)[nH]2)ccn1 (stereo unspecified) | -11.2% |
| Cc1ccc(C(=O)N2CCC3(CC2)C(=O)NCCN3C)cc1O | -0.081% |
| O=C(NCCNc1cnccn1)N1CCCC(N2CCCC2)C1 (stereo unspecified) | -3.12% |
| Cc1cccc(CN(Cc2cccnc2)C2CC(C)(C)NC(C)(C)C2)n1 | -5.11% |
| CCCOCC(=O)N1CCCN(Cc2csc(CC)n2)CC1 | 3.78% |
| CCC(CO)N(C/C(C)=C/c1ccco1)Cc1ccco1 (stereo unspecified) | -3.41% |
| O=C(Cc1ccccc1)N1CCC2(CC1)CN(c1ncccn1)CCO2 | -72.3% |
| CC1CCN(C(=O)CCN2Cc3ccccc3C[C@H]2C(N)=O)C1 (stereo partly specified) | -3.11% |
| CCc1nnsc1C(=O)N1CCCC(n2nc(C)nc2C)C1 (stereo unspecified) | 4.63% |
| CCc1nnc(CN2CCc3[nH]c(-c4ccc(OC)cc4)nc3C2)o1 | -132% |
| CC(=O)NCC(=O)N1C[C@@H]2CC[C@H](Oc3ccccc3Cl)[C@@H]2C1 | 9.16% |
| CSCCC(NC(N)=O)C(=O)NCc1ccc(-n2cccn2)cc1 (stereo unspecified) | 18% |
| Cc1cnn(CC2CCCN2Cc2noc(C(C)(C)C)n2)c1 (stereo unspecified) | -10.7% |
| Cc1oc(C)c(C(=O)NCc2ccccc2CN(C)C)c1C | -16.9% |
| CC(NC(=O)c1ccc(CS(C)(=O)=O)o1)c1ccc(F)c(F)c1 (stereo unspecified) | -5.85% |
| CS(=O)(=O)N1CC2(CCN(CC3CCCCC3)C2)Cc2ccccc21 (stereo unspecified) | 23.3% |
| CCN(Cc1ccc2c(c1)OCCO2)C(=O)NCc1cc[nH]n1 | 1.54% |
| COc1ccc(C2CC(=O)Nc3c2cnn3C)cc1 (stereo unspecified) | 22% |
| COc1cc(CNc2cc(N3CCCC3CO)ncn2)ccn1 (stereo unspecified) | -28.5% |
| COc1ccc(-n2cccn2)cc1S(=O)(=O)N1C[C@H](C2CC2)[C@@H](N)C1 | 4.69% |
| CC(C(=O)O)n1nc(C(F)(F)F)c(Cl)c1C1CC1 (stereo unspecified) | 2.01% |

| SMILES | cytotoxicity at 10 µM |
| --- | --- |
| CCc1nc(CN(C)C(=O)c2ccc(OCCCOC)nc2)cs1 | -19.5% |
| Cn1cccc1C(=O)NCc1cnc2n1CCN(C(=O)N1CCCC1)C2 | -5.61% |
| CN(C)Cc1cncc2c1CCN(CC(=O)N(C)C)C2 | -99.4% |
| CCN1CCC2(CCN(Cc3ccc(OC)cc3)CC2)C1=O | -0.0368% |
| Cc1csc(N2CCN(Cc3ccn(C)c(=O)c3)CC2)n1 | 8.08% |
| OCCOc1cc(F)ccc1NCc1nc(-c2ccoc2)no1 | -46.9% |
| Cc1cc(=O)n(CCNC(=O)c2ccccc2Cl)cn1 | -5.07% |
| CCN(CCn1c(=O)oc2ccccc21)CC1CCOCC1 | -8.73% |
| CC1CCCN(C(=O)c2ccc(-c3ccco3)o2)C1 (stereo unspecified) | 4.23% |
| Cn1c(=O)n(C)c2cc(NS(=O)(=O)Cc3cccc(F)c3)ccc21 | 6.37% |
| CCc1nn(C)c2[nH]nc(NC(=O)c3ccccc3COC)c12 | 6.16% |
| CN(CC(=O)Nc1cccnc1)CC1CCCN1c1cccnn1 (stereo unspecified) | 2.66% |
| Cn1cccc1C(=O)N1CCC2(CCCN(CC3CCC3)C2=O)C1 (stereo unspecified) | -2.6% |
| COCCOc1ncccc1CNCc1c(C)nn(C)c1N(C)C | -9.36% |
| CN(c1cccnn1)C1CCN(C(=O)c2n[nH]c3c2CCC3)CC1 | 6.96% |
| CNC(=O)[C@H]1C[C@@H]2CN(S(=O)(=O)c3ccc(OC)cc3)C[C@@H]2N1C | -3.9% |
| Cc1ccc(N2C[C@H]3CCN(Cc4ccncc4)C[C@H]3C2)nn1 | -111% |
| CN(C)[C@@H]1CN(C(=O)Cc2cccc(F)c2)[C@@H]2CCCO[C@H]12 | 1.37% |
| CCc1nnc2n1CCN(C(=O)c1cnc(C3CC3)s1)C2 | 9.21% |
| c1cnc(N2CCC(OCC3CCCCO3)CC2)nc1 (stereo unspecified) | -11.4% |
| CNS(=O)(=O)CCNC(=O)c1coc(COc2ccc(F)cc2)n1 | 0.975% |
| CNc1nc(N2CCN(Cc3ccsc3)C(CCO)C2)nc2c1CCC2 (stereo unspecified) | 3.96% |
| CN1CCC(O)(CNCc2ccc(F)c(C(F)(F)F)c2)CC1 | 3.08% |

| SMILES | cytotoxicity at 10 µM |
| --- | --- |
| CC(C)n1cc(N2CC(C(=O)N3CCc4ccccc4C3)CC2=O)cn1 (stereo unspecified) | -153% |
| COC(=O)CNC(=O)N1CCC2(CC1)CC(c1ccccc1)CN(C)C2 (stereo unspecified) | 0.761% |
| Cc1nc(C)c(C(=O)N2CCc3nnc(C4CCCCN4C)n3CC2)s1 (stereo unspecified) | 0.642% |
| Cc1ccc(C(=O)N2CC[C@H]3[C@@H]2CCC(=O)N3c2ccccc2)cn1 | -112% |
| CC(=O)NCC(=O)N1CCC2(CC1)C(=O)N(CC1CC1)c1ccccc12 | -4.1% |
| CC(C)Oc1ncccc1CNC(=O)N1CCOCC1 | -40.6% |
| COc1ccc(-c2n[nH]c(C)c2CC(=O)NCC2CCCO2)cc1 (stereo unspecified) | -11.6% |
| Nc1ccc(-c2cc(O)cc(CCC3CCCCN3)c2)cn1 (stereo unspecified) | -9.66% |
| CC(C)S(=O)(=O)N1CCOC(CCc2ccccc2)C1 (stereo unspecified) | -4.53% |
| OCC(O)CSCc1nnc(-c2ccc(Cl)cc2)o1 (stereo unspecified) | 10.8% |
| CC(NC(=O)CCCOc1cccc(F)c1)c1ccncc1 (stereo unspecified) | -3.6% |
| COCCN1CCC2(CC1)CN(C(=O)c1ccco1)CCO2 | -1.27% |
| CCN1N=C(C(=O)N2CCCC(c3noc(C)n3)C2)CCC1=O (stereo unspecified) | -12.9% |
| CC(C)COc1ccc(C2SCC(=O)Nc3c2c(=O)[nH]n3C(C)C)cc1 (stereo unspecified) | 8.74% |
| CNS(=O)(=O)c1ccc(CN2CCCC2c2ccc(F)cc2)cc1 (stereo unspecified) | 11.6% |
| COc1cccc(OCC2CCCN(C(=O)CCc3cc(O)no3)C2)c1 (stereo unspecified) | 0.611% |
| CC(O)c1cn(C2CCN(C(=O)C3(C)CCCCC3)CC2)nn1 (stereo unspecified) | -7.11% |
| Fc1ccc(-c2ccc(CNC3CCc4ncnn4C3)o2)cc1 (stereo unspecified) | -7.62% |
| CC(C)=CCC1(C(=O)O)CCCN(c2ccnc(C)n2)C1 (stereo unspecified) | -0.842% |
| COCCCC(=O)Nc1[nH]nc(-c2ccncc2)c1C | -0.158% |
| COc1ccc2c(c1)CCN(Cc1cscn1)CC2 | 0.0869% |
| O=C(NC1CCN(C2CC2)C1)c1cn(-c2ccc(F)cc2)nn1 (stereo unspecified) | -2.25% |
| O=C(C1CCCO1)N1CCC2(CC1)COCCN(Cc1cccnc1)C2 (stereo unspecified) | -108% |

| SMILES | cytotoxicity at 10 µM |
| --- | --- |
| Cn1c(Cn2ccnc2)nnc1C1CCN(C(=O)c2cccnc2)CC1 | -96.4% |
| CCCN(CCC)C(=O)CN(C)Cc1cnc(C)s1 | 20.9% |
| CCOc1ccc(C2CC(=O)Nc3c2c(=O)nc2sccn32)cc1 (stereo unspecified) | -12.7% |
| O=C(Nc1cccc(F)c1)C1=NOC2(CCNCC2)C1 | 5.19% |
| Cc1ccc(S(=O)(=O)NC(C)C#N)cc1Br (stereo unspecified) | 0.727% |
| Cn1ncc2c1NC(=O)CC2c1cccs1 (stereo unspecified) | -0.585% |
| CCOc1ccc(C(F)(F)F)cc1NC(=O)N1CCC(C(N)=O)CC1 | 0.425% |
| CCCN(Cc1ccc(C(=O)NCC2COCCO2)c(=O)[nH]1)C1CC1 (stereo unspecified) | -15.3% |
| Cc1cccc(CN2CCN3C(=O)NC[C@H]3C2)n1 | -3.3% |
| Cc1nc(C)c(C(=O)N(C)Cc2cnn(C)c2)s1 | -1.57% |
| O=C(NCCn1nc2ccccn2c1=O)c1scnc1Cl | -13.9% |
| Cn1cc(C2COC3(CCN(C(=O)c4cccn4C)CC3)C2)cn1 (stereo unspecified) | -75.4% |
| Cn1cc(-c2csc(N3CCN(C(=O)OC(C)(C)C)CC3)n2)cn1 | 23.2% |
| CC1CCN(S(=O)(=O)N2CCc3c(c(C(=O)O)nn3CC3CC3)C2)CC1 | -0.65% |
| CC(C)N(C)CCCNC(=O)c1cnn(C(C)(C)C)c1C(F)(F)F | 7.25% |
| COCC1CN(Cc2ccoc2)Cc2cn(CC3CCOCC3)nc21 (stereo unspecified) | 11.6% |
| Cc1occc1C(=O)N1CC(C(=O)N2CCOCC2)C2(CCOCC2)C1 (stereo unspecified) | 7.37% |
| COc1ccccc1CN(C)C(=O)NCc1c(C)cc(C)[nH]c1=O | -4.98% |
| O=C(CCSc1ccc2c(c1)OCCO2)NCC1CCS(=O)(=O)C1 (stereo unspecified) | -4.01% |
